Results published in ChEMBL document CHEMBL1136932, “Discovery, SAR, and pharmacokinetics of a novel 3-hydroxyquinolin-2(1H)-one series of potent D-amino acid oxidase (DAAO) inhibitors” (J Med Chem, 2009).
Calls of active or inactive are those of the source. The rule behind the calls is not given here.

Tests used:
D-aspartate oxidase = molecular target: T1, D-aspartate oxidase (Homo sapiens, UniProt Q99489); test: Inhibition of human recombinant DDO expressed in sf9 insect cells assessed as degradation of D-aspartic acid by fluorescence assay
T1 sequence (Q99489 whole entry): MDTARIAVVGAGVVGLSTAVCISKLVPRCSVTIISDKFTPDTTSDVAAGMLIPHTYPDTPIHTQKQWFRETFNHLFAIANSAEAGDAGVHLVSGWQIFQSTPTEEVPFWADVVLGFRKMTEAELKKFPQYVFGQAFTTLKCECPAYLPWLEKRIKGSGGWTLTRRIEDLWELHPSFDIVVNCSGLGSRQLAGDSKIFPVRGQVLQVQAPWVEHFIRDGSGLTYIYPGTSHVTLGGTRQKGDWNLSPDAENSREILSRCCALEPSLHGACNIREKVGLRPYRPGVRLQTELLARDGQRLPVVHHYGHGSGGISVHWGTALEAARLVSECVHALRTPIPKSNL

[1] = Dissociation constant, pKa of the compound; assay type: physicochemical
[2] = Ratio of drug level in brain to plasma in 129/SVEV mouse at 10 mg/kg, sc after 4 hrs; conditions: read-out: BPR
Brain [3] = test: Free drug level in Sprague-Dawley CD rat brain at 56 mg/kg, sc after 4 hrs; assay type: ADME, organism-based; set-up: dose 56 mg/kg, route subcutaneous; conditions: in vivo
Brain [4] = test: Free drug level in 129/SVEV mouse brain at 10 mg/kg, sc after 4 hrs; conditions: in vivo
Rattus norvegicus = test: Volume of distribution in Sprague-Dawley CD rat at 3 mg/kg, po and 1 mg/kg, iv; assay type: ADME, organism-based; conditions: in vivo
[5] = Fraction unbound in Sprague-Dawley CD rat brain at 56 mg/kg, sc after 4 hrs; assay type: ADME, organism-based; set-up: dose 56 mg/kg, route subcutaneous
[6] = Displacement of [3H]glycine from NMDA receptor at 10 uM
[7] = Oral bioavailability in Sprague-Dawley CD rat at 3 mg/kg; assay type: ADME, organism-based; conditions: in vivo
[8] = Clearance in Sprague-Dawley CD rat plasma at 3 mg/kg, po and 1 mg/kg, iv; assay type: ADME, organism-based
[9] = Ratio of drug level in brain to plasma in Sprague-Dawley CD rat at 56 mg/kg, sc after 4 hrs; assay type: ADME, organism-based; set-up: dose 56 mg/kg, route subcutaneous; conditions: read-out: BPR
[10] = Cmax in Sprague-Dawley CD rat at 3 mg/kg, po; assay type: ADME, organism-based; set-up: dose 3 mg/kg, route oral; conditions: in vivo
[11] = Half life in Sprague-Dawley CD rat at 3 mg/kg, po and 1 mg/kg, iv; assay type: ADME, organism-based; conditions: in vivo
Mus musculus = test: Elevation of D-serine level in 129/SVEV mouse cerebellum at 10 mg/kg, sc after 4 hrs by LC/MS-MS analysis; assay type: functional, organism-based; set-up: dose 10 mg/kg
Summary of the method: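 Male rats (1-2 mL/kg) or male mice (10 mL/kg) received compound or vehicle sc in 5% DMSO/5% Cremophor EL/90% saline. At 4 h, cerebella were taken under CO2 anesthesia, homogenized in 3 volumes PBS and extracted with 16 volumes acetonitrile, and the supernatant was dried.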

D-amino-acid oxidase = D-amino-acid oxidase (Rattus norvegicus, UniProt O35078); test: Inhibition of rat recombinant DAAO expressed in sf9 insect cells assessed as degradation of D-serine by fluorescence assay
D-amino-acid oxidase, sequence (O35078 whole entry): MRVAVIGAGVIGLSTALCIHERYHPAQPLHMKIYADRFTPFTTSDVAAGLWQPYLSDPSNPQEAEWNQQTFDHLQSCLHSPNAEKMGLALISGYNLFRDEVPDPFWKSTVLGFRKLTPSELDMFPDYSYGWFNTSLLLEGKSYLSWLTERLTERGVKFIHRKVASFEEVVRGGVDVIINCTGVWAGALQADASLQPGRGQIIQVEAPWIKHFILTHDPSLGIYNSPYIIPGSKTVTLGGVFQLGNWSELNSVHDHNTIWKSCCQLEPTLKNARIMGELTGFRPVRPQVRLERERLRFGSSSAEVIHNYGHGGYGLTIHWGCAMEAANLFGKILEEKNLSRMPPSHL

Work on `Cc1c(O)c(=O)[nH]c2ccccc12` yielded an IC50 (D-aspartate oxidase) of 32.3 µM.

In the case of `O=c1[nH]c2ccc(Cl)cc2cc1O`, the IC50 (D-aspartate oxidase) is reported as greater than 50 µM.

`Oc1noc2cc(Cl)ccc12` gave a pKa [1] of 4.

Compound `Cc1cc(C(=O)O)n[nH]1` has a pKa [1] of 4.

Compound `O=c1[nH]c2cnccc2cc1O` has an IC50 (D-aspartate oxidase) greater than 50 µM.

Compound `O=c1[nH]c2ccccc2cc1O` has a Kp at 4 h [2] of 2, a pKa [1] of 8.7 and a Drug uptake (Brain [3]) of 670 nM. The Drug uptake (Brain [4]) was 15 nM, the Vd (Rattus norvegicus) was 10.8 L/kg and the fraction unbound at 4 h [5] was 0.22. It also gave an inhibition [6] of 29%, a bioavailability [7] of 0.9% and a clearance [8] of 46 mL/min/kg. It also gave a Kp at 4 h [9] of 0.7 and a Cmax [10] of 5.5 ng/mL.

With `Cc1cccc2[nH]c(=O)c(O)cc12` the inhibition [6] was less than 50%.

For `Cc1cccc2cc(O)c(=O)[nH]c12`, the IC50 (D-aspartate oxidase) was 31.6 µM.

Work on `Cc1ccc2cc(O)c(=O)[nH]c2c1` yielded an IC50 (D-aspartate oxidase) of 21.5 µM.

Work on `O=c1[nH]c2cc(F)ccc2cc1O` yielded a half-life [11] of 5.4 h, a Vd (Rattus norvegicus) of 1.2 L/kg and an inhibition [6] of less than 50%. The IC50 (D-aspartate oxidase) was 22.4 µM, the bioavailability [7] was 38% and the clearance [8] was 15 mL/min/kg. For the same compound, the Cmax [10] was 754 ng/mL.

With `O=c1[nH]c2c(Cl)cccc2cc1O` the IC50 (D-aspartate oxidase) was greater than 43.4 µM.

With `O=c1[nH]c2ncc(F)c(Cl)c2cc1O` the Kp at 4 h [2] was 0.1, the Drug uptake (Brain [4]) was 12 nM and the Activity (Mus musculus) was “Active”.

Compound `CCc1cccc2[nH]c(=O)c(O)cc12` has an inhibition [6] of less than 50%.

`O=c1[nH]c2c(F)cccc2cc1O` showed an inhibition [6] of less than 50%.

In the case of `CCc1cccc2cc(O)c(=O)[nH]c12`, the IC50 (D-aspartate oxidase) is reported as greater than 50 µM.

`O=c1[nH]c2cccc(Cl)c2cc1O` gave an inhibition [6] of less than 50%, an IC50 (D-aspartate oxidase) of 206 µM and an IC50 (D-amino-acid oxidase) of 0.04 µM.

In the case of `O=c1[nH]c2ccc(F)cc2cc1O`, the half-life [11] is reported as 0.9 h, the Vd (Rattus norvegicus) is reported as 2.3 L/kg and the inhibition [6] is reported as less than 50%. It also gave a bioavailability [7] of 44%, a clearance [8] of 72 mL/min/kg and a Cmax [10] of 216 ng/mL.

For `O=c1[nH]c2cccc(F)c2cc1O`, the inhibition [6] was less than 50% and the IC50 (D-aspartate oxidase) was 64 µM.

Work on `O=c1[nH]c2ncccc2cc1O` yielded an inhibition [6] of less than 50% and an IC50 (D-aspartate oxidase) greater than 7.64 µM.

In the case of `O=c1[nH]c2cccnc2cc1O`, the IC50 (D-aspartate oxidase) is reported as greater than 50 µM.

`O=c1[nH]c2ccncc2cc1O` showed an IC50 (D-aspartate oxidase) greater than 36 µM.

Compound `O=C(O)c1cc2occc2[nH]1` has a Kp at 4 h [2] of 0.8, a pKa [1] of 4 and an IC50 (D-aspartate oxidase) greater than 19.5 µM. The IC50 (D-amino-acid oxidase) was 0.424 µM.

Work on `O=c1[nH]c2nccnc2cc1O` yielded an IC50 (D-aspartate oxidase) greater than 50 µM.
